# Compound activity (PubChem)
# Thrombin inh: thrombin (human) inhibition. alpha-thrombin, Boc-VPR-AMC fluorogenic substrate cleavage. P00734. hit rate 0.26% among 220,000. AID 1046. inhibition, % at 5 µM;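 active = inhibition at or above 40%; inactive = inhibition below 40%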
#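 System – human alpha-thrombin protein · Reagent – Boc-VPR-AMC substrate, 15 µM final · Compound – 5 µM single dose in 0.2% DMSO · Schedule – reaction at room temperature · Technique – AMC fluorescence at 355 nm excitation and 460 nm emission · Read-out basis – % inhibition relative to enzyme controls and enzyme-free blanks · Control set – no-compound enzyme wells and no-enzyme blanks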
# KLK5 inh: kallikrein 5 (human) inhibition | Q9Y337 | inhibition, % at 5 µM | hit rate 0.59% among 210,000 | AID 873 | recombinant hK5, fluorogenic AMC substrate cleavage;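 active = inhibition of 40% or more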
# Target sequence (Q9Y337 67-293 limits assumed): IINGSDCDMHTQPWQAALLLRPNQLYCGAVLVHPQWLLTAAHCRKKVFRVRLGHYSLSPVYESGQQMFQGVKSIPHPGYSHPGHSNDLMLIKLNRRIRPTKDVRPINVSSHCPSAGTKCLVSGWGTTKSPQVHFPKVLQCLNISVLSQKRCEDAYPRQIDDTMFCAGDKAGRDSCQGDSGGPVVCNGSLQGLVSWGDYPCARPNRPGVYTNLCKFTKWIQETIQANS
# Wee1 degr inh: human Wee1 degradation inhibition, primary screen; P30291; HeLa Luc-Wee1K328M stability, luciferase luminescence; 100% = proteasome inhibitor MG132 effect; reporter increase, % at 5 µM; hit rate 1.2% among 220,000;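 active = activation above the mean of all tested compounds plus 3 SD, set per screening run, cut at about 8.8% in these data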;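 note: cells exposed to compound for 20 h before luminescence read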
# FXIa inh 1536: blocks human coagulation factor XIa protease activity. inhibition, % at 5 µM. AID 798. purified FXIa, Boc-Glu-Ala-Arg-AMC fluorogenic substrate. P03951. hit rate 0.14% among 220,000;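 active = inhibition of at least 40%; inactive = inhibition below 40%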;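 note: fluorescence of freed AMC excited at 355 nm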
# FXIIa inh 1536: blocks human coagulation factor XIIa protease activity; P00748; purified FXIIa, Boc-QGR-AMC fluorogenic substrate, 2 h; inhibition, % at 5 µM; hit rate 0.3% among 220,000; AID 800; in the data active = inhibition above about 40%
# A number is an active result; . = inactive; / = not tested or not shown. Shown are actives, neighbours in structure and some others; about 2.2% of the full set was active somewhere.
SMILES,Thrombin inh,KLK5 inh,Wee1 degr inh,FXIa inh 1536,FXIIa inh 1536
Cc1ccc(C)c(S(=O)(=O)NCCCN2CCOCC2)c1,41.6,.,.,.,.
CN(C)c1ccc(-c2nnn(CC(=O)NCc3ccc4c(c3)OCO4)n2)cc1,.,.,.,.,.
O=c1[nH][nH]c(C(F)(F)F)c1/C=N/N1CCOCC1,.,.,.,.,.
COC(c1ccccc1)c1nnc(CCC(=O)N(C)Cc2cccc(-n3cccn3)c2)o1 (stereo not given),40,/,.,.,/
C=C(C)CN(CC)C(=O)CCc1nnc(CCCc2ccccc2)o1,.,/,.,.,.
CCOC(=O)CN(c1cccc(C(C)=O)c1)S(C)(=O)=O,.,44.0,.,.,.
FC(F)(Cl)c1nnc2ccc(Sc3ccccn3)nn12,.,.,.,.,.
CCOC(=O)CSc1n[nH]c(NC(=O)c2cccc(C(F)(F)F)c2)n1,77.7,.,.,.,.
COCCNc1nnc(SCC(=O)c2c[nH]c3ccccc23)s1,101,.,.,.,.
COc1ccc(C(=O)N[C@H](C(=O)Nc2nc3c(s2)CCCC3)C(C)C)cc1,.,.,10,.,.
CC1=CC(=O)C(C(C)=Nc2ccccc2Cl)C(=O)O1 (stereo not given),.,.,.,.,.
Cc1noc(/C=C/c2cccs2)c1S(=O)(=O)N1CCC(C(=O)NCCCN2CCCC(C)C2)CC1 (stereo not given),.,/,9.2,.,.
Cc1ccc(CNC(=O)C(Cc2ccccc2)NS(=O)(=O)c2ccc(Br)s2)cc1 (stereo not given),.,.,.,.,.
O=C(N(c1ccccc1)c1ccccc1)N(c1ccccc1)c1ccccc1,.,.,.,.,.
N#Cc1cnn(-c2ccc(F)cc2)c1N,.,.,.,.,.
CN(CC1CCOCC1)C(=O)CC1C(=O)NCCN1Cc1ccc(-c2ccccc2)cc1 (stereo not given),.,.,9.1,.,.
Cc1cc(C)c2c3c(sc2n1)C(c1cccc(F)c1)C(C#N)=C(N)O3 (stereo not given),60,.,.,.,.
Cc1ccc(C)c(N(CC(=O)NC2CCCC2)C(=O)CCCC(=O)Nc2ccccn2)c1,.,.,8.9,.,.
Cc1ccc(S(=O)(=O)N2CCN(Cc3cc(C(C)C)ccc3O)CC2)cc1,.,.,.,.,43.1
Cc1ccc(OCC(=O)N2CCC(N3CCCCCC3)CC2)cc1,42,.,.,.,.
COc1cc(C(=O)NCC(=O)OCn2nnc3ccccc3c2=O)cc(OC)c1OC,.,.,.,40,.
CN(C)c1ccc(/C=N/NC(N)=S)cc1[N+](=O)[O-],.,.,.,.,.
O=C(Nc1cccc(F)c1)C1CC(=O)N(c2ccc(Cl)cc2)C1 (stereo not given),.,.,.,.,.
Cc1ccc(OCC(=O)N2CCN(C(=O)CCC3CCCC3)CC2)cc1,.,.,.,.,.
COc1ccccc1N(CN1C(=O)c2ccccc2C1=O)C(=O)c1cccc(C)c1,.,.,.,.,.
SMILES,Thrombin inh,KLK5 inh,Wee1 degr inh,FXIa inh 1536,FXIIa inh 1536
Cc1ccnc(NC(=O)Nc2ccc(Br)cc2Cl)c1,.,.,9.5,.,.
COc1ccc(CN2CCN(C(=O)C3CCC(CNS(=O)(=O)c4ccccc4)CC3)CC2)c(OC)c1OC (stereo not given),.,.,.,.,101
FC(F)(F)c1ccc(Oc2ccccc2Cl)nc1,.,.,.,.,/
CCOC(=O)c1cnc(-c2ccccc2)nc1Oc1cccc(Cl)c1,.,.,.,.,.
COCCn1c(=O)[nH]c2cc(C(=O)NCCN3CCN(c4ccc(OC)cc4)CC3)ccc2c1=O,.,.,.,.,.
Cc1cc(NC(=O)CSc2nc3ccccc3c(=O)n2-c2ccccc2)no1,.,43.3,.,.,.
COc1ccccc1NC(=O)c1sc2ncn(Cc3cccc(C)c3)c(=O)c2c1C,100,44,.,.,.
Cc1oc(-c2cccc3ccccc23)nc1CN1CCC[C@H]1CO,.,.,.,.,.
N#CC1=C(N)N(c2ncn[nH]2)C2=C(C(=O)CCC2)C1c1ccc(F)cc1 (stereo not given),.,.,.,.,.
O=C(CC(c1ccccc1)c1ccco1)Nc1nccs1 (stereo not given),.,.,.,.,.
Cc1ccccc1NC(=O)N1CCN(c2ncccn2)CC1,.,.,.,.,.
COCCn1cc(C(=O)c2ccccc2OCC(=O)Nc2cc(C)on2)cc(C#N)c1=O,.,42,.,.,.
NC(=O)c1ccsc1NC(=O)CSc1nnc(C2CC2)n1Cc1ccccc1,59,48,.,.,.
Cc1ccc(SCc2cc(=O)n3ccsc3n2)c(C)c1,.,.,.,.,.
CC(=O)CC(=O)Nc1nc(C)cc(C)n1,.,.,.,.,.
NC(=O)c1c(NC(=O)C2CCCO2)sc2c1CCC2 (stereo not given),.,.,.,.,50.4
Cc1ccc(NC(=O)CCCc2ccccc2)nc1,.,.,.,.,.
O=C(CNC(=O)c1ccco1)OCc1cccc(Cl)c1,.,.,9.4,.,.
Cc1cc(C)n(CC2CC(=O)N(c3ccc(Cl)c(Cl)c3)C2=O)n1 (stereo not given),.,54,.,.,.
CCOC(=O)c1ccc(NC(=S)NCCc2ccc(OC)c(OC)c2)cc1,.,.,.,.,.
O=C(O)CC(=O)Nc1ccc(Oc2ccc(C(F)(F)F)cn2)c(Cl)c1,.,.,9.2,.,.
COc1cc(CC(=O)OCn2nnc3ccccc3c2=O)cc(OC)c1OC,.,.,.,.,.
O=C(CNC(=O)c1cccs1)NCC(=O)OCc1c(F)cccc1Cl,.,.,9.0,.,.
CC(C)NC(=O)c1ccc(C(C)C)cc1,77.6,.,.,.,.
CC1Cc2ccccc2N1CC(=O)NC(c1ccccc1)c1ccccc1 (stereo not given),.,.,.,.,.
SMILES,Thrombin inh,KLK5 inh,Wee1 degr inh,FXIa inh 1536,FXIIa inh 1536
O=C(Nc1ccc(N2CCCCC2)c(Cl)c1)c1ccc(N2CCOCC2)c([N+](=O)[O-])c1,.,45,.,.,.
N#Cc1nccnc1S(=O)(=O)c1cccs1,.,.,.,.,.
Brc1c(C[n+]2ccccc2)nc2ccccn12,.,.,.,.,53
CCC1CCCCN1Cc1ccc(N)cc1 (stereo not given),.,.,.,.,.
CC(C)(C)NS(=O)(=O)c1ccc(NC(=O)Cc2ccccc2[N+](=O)[O-])cc1,/,.,.,.,.
CCCCc1nc2ccccc2c(NC(=O)CNC(C)(C)C)c1CCC,42.2,.,.,.,.
CC(=O)N1CCC(N(CCN2CCOCC2)C(=S)Nc2cc(C)ccc2C)CC1,.,51,.,.,.
CC(C)c1ccc(C(=O)NC2=NCCS2)cc1,.,.,.,.,.
Cc1ccc2nc(-c3ccc(NC(=O)CN4CCN(C(=O)c5ccco5)CC4)cc3)sc2c1,.,.,11,.,.
COc1cccc2cc(C(=O)N3CCC(C)CC3)c(=O)oc12,.,.,.,.,.
CCN(Cc1ccncc1)C(=O)c1ccccc1NS(=O)(=O)c1ccc(F)cc1,.,.,.,.,.
CN(Cc1cccnc1)C(=O)CC1C(=O)NCCN1Cc1ccc(-c2ccccc2)cc1 (stereo not given),.,.,.,.,.
Cc1ccc(C)c(NC(=S)N2CCN(CCO)CC2)c1,.,.,.,.,.
COCCNC(=O)CNC(=S)N(CCCN1CCOCC1)Cc1cccs1,.,.,.,.,.
